# Source: ChEMBL document CHEMBL1138494, “Human glucagon receptor antagonists with thiazole cores. A novel series with superior pharmacokinetic properties” (J Med Chem, 2009)
# The source made the active and inactive calls. The calls are words filed in the database; no cut-off is given here.
# Columns and labels:
# Homo sapiens [1] = organism: Homo sapiens; test: Selectivity for human recombinant glucagon receptor over human GLP1R
# Glucagon receptor [2] = target: T1, Glucagon receptor (Homo sapiens, UniProt P47871); test: Displacement of [125I]porcine glucagon from human recombinant glucagon receptor expressed in BHK cells by scintillation proximity assay; assay type: cell-based
# [3] = target: T2, Gastric inhibitory polypeptide receptor (Homo sapiens, UniProt P48546); test: Displacement of [125I]porcine GIP from human recombinant GIPR receptor expressed in BHK cells by scintillation proximity assay; assay type: cell-based
# T2 sequence (P48546 whole entry): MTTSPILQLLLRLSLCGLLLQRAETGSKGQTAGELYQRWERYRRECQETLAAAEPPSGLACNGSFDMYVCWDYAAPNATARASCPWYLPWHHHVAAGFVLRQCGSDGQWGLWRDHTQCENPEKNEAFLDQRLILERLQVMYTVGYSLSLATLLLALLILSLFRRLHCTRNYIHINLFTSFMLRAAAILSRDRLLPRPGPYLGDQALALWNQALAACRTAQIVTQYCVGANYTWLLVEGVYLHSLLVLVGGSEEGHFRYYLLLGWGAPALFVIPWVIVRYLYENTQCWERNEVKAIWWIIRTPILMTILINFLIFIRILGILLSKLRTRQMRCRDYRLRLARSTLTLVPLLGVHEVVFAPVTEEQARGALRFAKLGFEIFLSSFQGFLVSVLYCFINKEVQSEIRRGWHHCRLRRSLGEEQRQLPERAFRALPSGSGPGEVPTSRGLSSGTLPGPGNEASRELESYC
# Homo sapiens [4] = organism: Homo sapiens; test: Selectivity ratio of IC50 for human recombinant glucagon receptor to IC50 for human recombinant GIPR
# How it was run: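 Competition binding of compounds to recombinant human glucagon and GIP receptors on BHK cell membranes, run in parallel as a scintillation proximity assay and, for selected compounds, as a membrane filtration assay.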
# [5] = target: T2, Gastric inhibitory polypeptide receptor; test: Binding affinity to human recombinant GIPR expressed in BHK cells by membrane filter assay; assay type: cell-based
# Glucagon receptor [6] = target: T1, Glucagon receptor; test: Binding affinity to human recombinant glucagon receptor expressed in BHK cells by membrane filter assay; assay type: cell-based
# [7] = Cmax in fasted Sprague-Dawley rat at 1.9 mg/kg, iv and 3.7 mg/kg, po by HTLC-MS/MS analysis; assay type: ADME, organism-based; conditions: in vivo
# How it was run: (§1)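 Rats were dosed intravenously and perorally in separate arms, and plasma concentration-time profiles were obtained. Half-life was taken from the iv arm. Clearance, oral bioavailability, Cmax and Tmax were derived from the profiles.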
# [8] = Clearance in fasted Sprague-Dawley rat at 1.9 mg/kg, iv and 3.7 mg/kg, po by HTLC-MS/MS analysis; assay type: ADME, organism-based; conditions: in vivo; how it was run: as §1
# [9] = Tmax in fasted Sprague-Dawley rat at 1.9 mg/kg, iv and 3.7 mg/kg, po by HTLC-MS/MS analysis; assay type: ADME, organism-based; conditions: in vivo
# How it was run: (§2)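 Plasma concentration–time profiles were recorded after separate intravenous and peroral dosing at the per-compound doses listed. T_max is reported in min alongside C_max (ng/mL), intravenous half-life and clearance ((mL/min)/kg).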
# [10] = Half life in fasted Sprague-Dawley rat plasma at 1.9 mg/kg, iv by HTLC-MS/MS analysis; assay type: ADME, organism-based; parameters: dose 1.9 mg/kg, route intravenous; how it was run: as §1
# [11] = Oral bioavailability in fasted Sprague-Dawley rat at 3.7 mg/kg by HTLC-MS/MS analysis; assay type: ADME, organism-based; conditions: in vivo
# How it was run: (§3)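 Separate intravenous and peroral dosing arms per compound, with plasma concentration followed against time. Oral bioavailability (F_po) is reported per compound together with the intravenous half-life and clearance. The dose used for each arm is listed per compound.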
# Glucagon receptor [12] = target: Glucagon receptor (Rattus norvegicus, UniProt P30082); test: Binding affinity to glucagon receptor in rat liver membrane by membrane filter assay; assay type: cell membranes
# [13] = Oral bioavailability in fasted Sprague-Dawley rat at 3.34 mg/kg by HTLC-MS/MS analysis; assay type: ADME, organism-based; conditions: in vivo; how it was run: as §3
# [14] = Cmax in fasted Sprague-Dawley rat at 1.66 mg/kg, iv and 3.34 mg/kg, po by HTLC-MS/MS analysis; assay type: ADME, organism-based; conditions: in vivo; how it was run: as §1
# [15] = Half life in fasted Sprague-Dawley rat plasma at 1.66 mg/kg, iv by HTLC-MS/MS analysis; assay type: ADME, organism-based; parameters: dose 1.66 mg/kg, route intravenous; how it was run: as §1
# Hepatocyte [16] = test: Inhibition of glucagon-stimulated glucose production in human primary hepatocytes preincubated for 10 mins before glucagon addition by NADH-linked hexokinase assay; assay type: functional, cell-based
# How it was run: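 Cultured primary human hepatocytes were preincubated with compound for 10 min, then glycogenolysis was induced with 5 nM glucagon for 60 min. Glucose in the medium was measured against basal glycogenolysis. Albumin was present in the assay medium. IC50 was calculated from four experiments, mean ± SEM.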
# [17] = Tmax in fasted Sprague-Dawley rat at 1.66 mg/kg, iv and 3.34 mg/kg, po by HTLC-MS/MS analysis; assay type: ADME, organism-based; conditions: in vivo; how it was run: as §2
# [18] = Binding affinity to glucagon receptor in monkey liver membrane by membrane filter assay; assay type: cell membranes, Macaca mulatta
# [19] = Clearance in fasted Sprague-Dawley rat at 1.66 mg/kg, iv and 3.34 mg/kg, po by HTLC-MS/MS analysis; assay type: ADME, organism-based; conditions: in vivo; how it was run: as §1
# Glucagon receptor [20] = target: Glucagon receptor (Mus musculus, UniProt Q61606); test: Binding affinity to glucagon receptor in mouse liver membrane by membrane filter assay; assay type: cell membranes
# Hepatocyte [21] = test: Inhibition of glucagon-stimulated glucose production in rat primary hepatocytes; assay type: functional, cell-based
# [22] = Tmax in fasted Sprague-Dawley rat at 1.6mg/kg, iv and 3 mg/kg, po; assay type: ADME, organism-based; parameters: dose 3 mg/kg, route oral; conditions: in vivo; how it was run: as §2
# [23] = Clearance in fasted Sprague-Dawley rat at 1.66 mg/kg, iv and 3 mg/kg, po; assay type: ADME, organism-based; conditions: in vivo; how it was run: as §1
# [24] = Cmax in fasted Sprague-Dawley rat at 1.66mg/kg, iv and 3 mg/kg, po; assay type: ADME, organism-based; parameters: dose 3 mg/kg, route oral; conditions: in vivo; how it was run: as §1
# [25] = Oral bioavailability in fasted Sprague-Dawley rat at 3 mg/kg by HTLC-MS/MS analysis; assay type: ADME, organism-based; conditions: in vivo; how it was run: as §3
# T1 sequence (P47871 whole entry): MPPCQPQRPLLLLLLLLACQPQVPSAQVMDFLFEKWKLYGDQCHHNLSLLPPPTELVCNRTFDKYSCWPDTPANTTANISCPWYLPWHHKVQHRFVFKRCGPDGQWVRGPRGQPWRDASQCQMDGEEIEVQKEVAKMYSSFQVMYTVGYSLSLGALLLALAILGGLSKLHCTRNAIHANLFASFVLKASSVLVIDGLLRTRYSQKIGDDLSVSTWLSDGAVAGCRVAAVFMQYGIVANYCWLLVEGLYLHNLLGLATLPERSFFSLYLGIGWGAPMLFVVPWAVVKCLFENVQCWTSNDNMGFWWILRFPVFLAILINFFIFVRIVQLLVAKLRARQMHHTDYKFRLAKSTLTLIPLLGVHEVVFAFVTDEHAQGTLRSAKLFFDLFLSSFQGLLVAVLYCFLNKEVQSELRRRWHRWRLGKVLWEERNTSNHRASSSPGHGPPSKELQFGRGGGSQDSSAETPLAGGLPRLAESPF
# Glucagon receptor (Rattus norvegicus, UniProt P30082), sequence (P30082 whole entry): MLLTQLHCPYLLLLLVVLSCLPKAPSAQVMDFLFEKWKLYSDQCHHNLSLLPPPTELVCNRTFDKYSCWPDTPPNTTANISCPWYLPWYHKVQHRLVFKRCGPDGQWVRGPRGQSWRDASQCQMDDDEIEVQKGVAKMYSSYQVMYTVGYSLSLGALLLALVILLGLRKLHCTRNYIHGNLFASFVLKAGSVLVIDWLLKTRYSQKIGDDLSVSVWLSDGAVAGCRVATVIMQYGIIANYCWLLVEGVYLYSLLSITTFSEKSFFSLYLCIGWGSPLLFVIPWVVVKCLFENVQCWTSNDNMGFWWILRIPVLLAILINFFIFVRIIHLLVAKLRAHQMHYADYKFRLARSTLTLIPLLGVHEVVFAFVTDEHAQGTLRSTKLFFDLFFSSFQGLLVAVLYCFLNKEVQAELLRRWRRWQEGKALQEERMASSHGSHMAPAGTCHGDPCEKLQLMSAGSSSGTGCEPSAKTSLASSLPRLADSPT
# Glucagon receptor (Mus musculus, UniProt Q61606), sequence (Q61606 whole entry): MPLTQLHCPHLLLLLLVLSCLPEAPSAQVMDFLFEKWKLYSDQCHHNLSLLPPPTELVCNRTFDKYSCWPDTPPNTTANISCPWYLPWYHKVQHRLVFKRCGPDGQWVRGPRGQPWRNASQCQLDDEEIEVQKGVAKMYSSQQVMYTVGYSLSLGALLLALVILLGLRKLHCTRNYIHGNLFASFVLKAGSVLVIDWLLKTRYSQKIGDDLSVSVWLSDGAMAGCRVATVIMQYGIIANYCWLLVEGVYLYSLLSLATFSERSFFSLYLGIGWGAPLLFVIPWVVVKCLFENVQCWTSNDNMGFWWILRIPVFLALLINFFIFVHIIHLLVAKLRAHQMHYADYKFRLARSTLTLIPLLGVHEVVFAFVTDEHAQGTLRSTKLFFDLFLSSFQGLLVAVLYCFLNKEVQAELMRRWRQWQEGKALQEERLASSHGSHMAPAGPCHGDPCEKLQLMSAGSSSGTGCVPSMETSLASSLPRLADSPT
Compound,fold change (FC) (Homo sapiens [1]),IC50 (Glucagon receptor [2]),IC50 [3],fold change (FC) (Homo sapiens [4]),further results
O=C(NC[C@@H](O)C(=O)O)c1ccc(CN(c2ccc3c(c2)CCC3)c2nc(-c3ccc(OC(F)(F)F)cc3)cs2)cc1,> 50,225 nM,> 1000 nM,5,–
Cc1cc(N(Cc2ccc(C(=O)NCCC(=O)O)cc2)c2nc(-c3ccc(C(F)(F)F)cc3)cs2)ccc1C(C)C,> 50,119 nM,633 nM,5,IC50 [5]: 293 nM; IC50 (Glucagon receptor [6]): 93 nM
O=C(O)CCNC(=O)c1ccc(CN(c2ccc(C3=CCCCC3)cc2)c2nc(-c3ccccc3)cs2)cc1,> 50,130 nM,389 nM,5,Cmax [7]: 94 ng/mL; clearance [8]: 35 mL/min/kg; Tmax [9]: 1.5 h; half-life [10]: 0.617 h; bioavailability [11]: 5%
COc1ccccc1-c1csc(N(Cc2ccc(C(=O)NCCC(=O)O)cc2)c2ccc(SC(F)(F)F)cc2)n1,> 50,420 nM,> 1000 nM,5,–
O=C(O)CCNC(=O)c1ccc(CN(c2ccc3c(c2)CCC3)c2nc(-c3ccc(C(F)(F)F)cc3)cs2)cc1,> 50,86 nM,1100 nM,5,IC50 (Glucagon receptor [12]): 5400 nM; bioavailability [13]: 89%; Cmax [14]: 920 ng/mL; half-life [15]: 2.18 h; IC50 (Hepatocyte [16]): < 20000 nM; Tmax [17]: 1 h; IC50 [5]: 510 nM; IC50 (Glucagon receptor [6]): 64 nM; IC50 [18]: 81 nM; clearance [19]: 13 mL/min/kg; IC50 (Glucagon receptor [20]): 830 nM; inhibition (Hepatocyte [21]): inactive
O=C(O)CCNC(=O)c1ccc(N(Cc2ccc3c(c2)Cc2ccccc2-3)c2nc(-c3ccc(OC(F)(F)F)cc3)cs2)cc1,> 50,81 nM,732 nM,5,Tmax [22]: 1.5 h; clearance [23]: 31 mL/min/kg; half-life [15]: 0.767 h; Cmax [24]: 82 ng/mL; bioavailability [25]: 13%
O=C(O)CCNC(=O)c1ccc(CN(c2ccc(C3=CCCCC3)cc2)c2nc(-c3ccc(Cl)cc3)c(-c3ccccc3)s2)cc1,> 50,86 nM,1000 nM,5,–
O=C(O)CCNC(=O)c1ccc(CN(c2ccc3c(c2)CCC3)c2nc(-c3ccc(Cl)c(Cl)c3)cs2)cc1,> 50,99 nM,638 nM,5,–
O=C(O)CCNC(=O)c1ccc(CN(c2ccc(SC(F)(F)F)cc2)c2nc(-c3ccc(C(F)(F)F)cc3)cs2)cc1,> 50,34 nM,777 nM,5,–
